Measured values gathered from unrelated publications.
Converted amounts (≈) assume the structure as drawn.
Observed: microbial growth

CCCCCCCCCC(=O)N[C@@H](Cc1c[nH]c2ccccc12)C(=O)N[C@H](CC(N)=O)C(=O)N[C@@H](CC(=O)O)C(=O)N[C@@H]1C(=O)NCC(=O)N[C@@H](CCCN)C(=O)N[C@@H](CC(=O)O)C(=O)N[C@H](C)C(=O)N[C@@H](CC(=O)O)C(=O)NCC(=O)N[C@H](CO)C(=O)N[C@@H]([C@H](C)CC(=O)O)C(=O)N[C@@H](CC(=O)c2ccccc2N)C(=O)O[C@@H]1C  MIC (Enterococcus faecium; broth dilution; drug-resistant strain): 0.25 µg/mL (≈ 0.154 µM)
O=c1c2cc(Br)ccc2nc(/C=C/c2ccc([N+](=O)[O-])cc2)n1-c1cccc(O)c1  MIC (Enterococcus faecium; broth dilution; NCTC7171): > 128 µg/mL
COC(=O)c1cc(-c2ccc(OC)c(NC(=O)Nc3ccc(Cl)c(Cl)c3)c2)on1  MIC (Mycobacteroides chelonae; broth dilution; ATCC35752; 48 h): > 64 µg/mL
CCOC(=O)CON  MIC (Candida albicans; 28A): 32 µg/mL (≈ 269 µM)
COC(=O)c1cc(-c2cccc(NC(=O)Nc3ccccc3C)c2)on1  MIC (Mycobacteroides chelonae; broth dilution; ATCC35752; 48 h): > 64 µg/mL
CCCCCC/C=C\CCCCCCCCCc1cc(O)cc(O)c1  MIC (Enterococcus faecium; broth dilution; drug-resistant strain): 64 µg/mL (≈ 185 µM)
O=c1c2ccccc2nc(/C=C/c2ccc([N+](=O)[O-])cc2)n1-c1ccc(O)cc1  MIC (Enterococcus faecium; broth dilution; NCTC7171): 64 µg/mL (≈ 166 µM)
COC(=O)c1cc(-c2cccc(NC(=O)Nc3ccccc3)c2)on1  MIC (Mycobacteroides chelonae; broth dilution; ATCC35752; 48 h): > 64 µg/mL
C=C(NC(=O)C(=C)NC(=O)c1csc(C2=N[C@@H]3c4csc(n4)[C@H]4NC(=O)c5csc(n5)[C@H]([C@](C)(O)[C@@H](C)O)NC(=O)[C@H]5CSC(=N5)/C(=C/C)NC(=O)[C@H]([C@@H](C)O)NC(=O)c5csc(n5)[C@]3(CC2)NC(=O)[C@H](C)NC(=O)C(=C)NC(=O)[C@H](C)NC(=O)[C@H]([C@@H](C)CC)N[C@@H]2C=Cc3c([C@H](C)O)cc(nc3[C@H]2O)C(=O)O[C@@H]4C)n1)C(N)=O  MIC (Enterococcus faecium): 0.12 µg/mL (≈ 0.0721 µM)
O=c1c2ccccc2nc(CCc2ccccc2)n1-c1cccc(O)c1  MIC (Enterococcus faecium; broth dilution; NCTC7171): > 128 µg/mL
OC(Cn1cncn1)(Cn1cncn1)c1ccc(F)cc1F  MIC (Candida albicans; 28A): > 128 µg/mL
CN[C@H](CC(C)C)C(=O)N[C@H]1C(=O)N[C@@H](CC(N)=O)C(=O)N[C@H]2C(=O)N[C@H]3C(=O)N[C@H](C(=O)N[C@H](C(=O)O)c4cc(O)cc(O)c4-c4cc3ccc4O)[C@H](O)c3ccc(c(Cl)c3)Oc3cc2cc(c3O[C@@H]2O[C@H](CO)[C@@H](O)[C@H](O)[C@H]2O[C@H]2C[C@](C)(N)[C@H](O)[C@H](C)O2)Oc2ccc(cc2Cl)[C@H]1O  MIC (Enterococcus faecium; ATCCBAA2317 VRE; drug-resistant strain): 250 µg/mL (≈ 173 µM)
COC(=O)c1cc(-c2cccc(NC(=O)Nc3ccc(Cl)c(Cl)c3)c2)on1  MIC (Mycobacteroides chelonae; broth dilution; ATCC35752; 48 h): > 64 µg/mL
O=c1c2ccccc2nc(Cc2ccccc2)n1-c1cccc(O)c1  MIC (Enterococcus faecium; broth dilution; NCTC7171): 128 µg/mL (≈ 390 µM)
